Structures are written as SMILES.

Experiment [1] deals with NCI-H460. Nature of the experiment: Ratio of GDC-0941 IC50 to compound IC50 for human H460 cells assessed as growth inhibition after 72 hrs by MTT assay. In kind it is functional. A general note: Tetrazolium dyes change colour on reduction, which living cells bring about.
Experiment [2] deals with HT-29. Nature of the experiment: Ratio of GDC-0941 IC50 to compound IC50 for human HT-29 cells assessed as growth inhibition after 72 hrs by MTT assay. It is filed as functional.
In experiment [3] the test system is NCI-H1975. Briefly: Cytotoxicity against human NCI-H1975 cells assessed as growth inhibition after 72 hrs by MTT assay. In kind it is functional, cell-based. The note with it: NCI-H1975, 72 h. The method in brief:
(§1)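 Cells grown in MEM with 10% FBS. About 4×10^3 cells/well were pre-incubated for 24 h at 37 °C in 5% CO₂, then exposed to compound at the indicated final concentrations for 72 h. MTT was added to 5 µg/mL final for 4 h at 37 °C. Formazan was dissolved in DMSO and read at 492 nm, with 630 nm as reference. IC50 is the mean of three determinations.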

In experiment [4] the test system is HepG2. Nature of the experiment: Cytotoxicity against human HepG2 cells assessed as growth inhibition after 72 hrs by MTT assay. The note with it: HepG2, 72 h. In kind it is functional, cell-based. The method in brief:
as §1

Experiment [5] can be described thus: Cytotoxicity against human U87MG cells assessed as growth inhibition after 72 hrs by MTT assay. In kind it is functional, cell-based, U-87MG ATCC. The settings on record: U-87 MG. The method in brief:
as §1

For experiment [6], the system named is SGC-7901. Briefly: Cytotoxicity against human SGC7901 cells assessed as growth inhibition after 72 hrs by MTT assay. It is filed as functional, cell-based. The settings on record: SGC-7901, 72 h. The method in brief: as §1
Experiment [7] has as its system A549. Briefly: Cytotoxicity against human A549 cells assessed as growth inhibition after 72 hrs by MTT assay. The settings on record: A549, 72 h. In kind it is functional, cell-based. The method in brief:
as §1

Experiment [8] deals with NCI-H460. Nature of the experiment: Cytotoxicity against human H460 cells assessed as growth inhibition after 72 hrs by MTT assay. It is filed as functional, cell-based. The note with it: NCI-H460, 72 h. The method in brief: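 Cells grown in MEM with 10% FBS. About 4×10^3 cells/well were pre-incubated for 24 h at 37 °C in 5% CO₂, then exposed to compound at the indicated final concentrations for 72 h. MTT was added to 5 µg/mL final for 4 h at 37 °C. IC50 is the mean of three determinations.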

Experiment [9] relates to NCI-H226. Briefly: Cytotoxicity against human NCI-H226 cells assessed as growth inhibition after 72 hrs by MTT assay. The note with it: NCI-H226, 72 h. In kind it is functional, cell-based. The method in brief:
as §1

The test system of experiment [10] is HT-29. Nature of the experiment: Cytotoxicity against human HT-29 cells assessed as growth inhibition after 72 hrs by MTT assay. The settings on record: HT-29, 72 h. It is filed as functional, cell-based. The method in brief:
as §1

For experiment [11], the system named is MDA-MB-231. Briefly: Cytotoxicity against human MDA-MB-231 cells assessed as growth inhibition after 72 hrs by MTT assay. The settings on record: MDA-MB-231, 72 h. It is filed as functional, cell-based. The method in brief: as §1
The test system of experiment [12] is MDA-MB-231. Nature of the experiment: Ratio of GDC-0941 IC50 to compound IC50 for human MDA-MB-231 cells assessed as growth inhibition after 72 hrs by MTT assay. In kind it is functional.

As for `Fc1cccc(Cn2cc(/C=N/Nc3nc(N4CCOCC4)c4sccc4n3)c3ccccc32)c1`, the “Ratio IC50” value in [1] was 3.8; in experiment [2], 1.7; in [12], 66.5. The IC50 in [3] was found to be 19 µM; in [4], 1.1 µM; in [5], 12.6 µM; in [6], 0.8 µM; in [7], 8.7 µM; in experiment [8] (read-out: IC50), 0.23 µM. The IC50 in experiment [8] (read-out: pIC50 (converted)) is 0.224 µM; in experiment [9], 0.91 µM; in experiment [10], 0.39 µM; in experiment [11], 1.11 µM.
Turning to `CS(=O)(=O)N1CCN(Cc2cc3nc(-c4cccc5[nH]ncc45)nc(N4CCOCC4)c3s2)CC1` [PICTILISIB], the IC50 in experiment [3] stood at 0.27 µM; in experiment [4], 1 µM; in [5], 7.77 µM; in experiment [6], 1.8 µM; in experiment [7], 6.9 µM; in [9] it was 2.9 µM. Moreover, the IC50 in experiment [10] worked out at 0.66 µM; in experiment [11], 73.8 µM.

The values above are taken from ChEMBL document CHEMBL2086281, “Design, synthesis and 3D-QSAR analysis of novel 2-hydrazinyl-4-morpholinothieno[3,2-d]pyrimidine derivatives as potential antitumor agents” (Eur J Med Chem, 2012).
